Records with an inconclusive call do not appear.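 The calls were made as follows, unless noted: active = RAM network inhibition above 8.4% in each of two replicates, 3 SD over the compound average; inconclusive = above 8.4% inhibition in only one replicate; inactive = 8.4% inhibition or less in each replicate.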
Tests used:
[1] = S. cerevisiae growth inhibition in permissive medium (OD615), pilot counter-assay for S. cerevisiae lifespan shortening project, permissive growth control (AID 705;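 active = growth inhibition above 25% in both replicates, a cutoff set 3 SD above the mean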); details: OD615, 24 h, at 10 µM, hits give high values
Summary of the method: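 System: engineered DeaD yeast; Medium: permissive raffinose/galactose medium; Compound dosing: 10 µM single dose, 0.25% DMSO; Incubation: 4 h cell pre-growth, 24 h exposure at 30 °C; Technique: OD at 615 nm; Evaluation: growth inhibition from lowered OD615 after 24 h.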

[2] = S. cerevisiae growth inhibition in restrictive medium, OD615, pilot screen, restrictive growth control, yeast lifespan reduction project (AID 706;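 active = growth inhibition above a set limit, 3 SD over mean compound inhibition, in both replicates, cut at about 43% in these data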;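 also: modified DeaD lifespan yeast strain shifted to restrictive glucose medium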); details: OD615, 48 h, at 10 µM, hits give high values
Summary of the method: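 Material: modified S. cerevisiae; buffer or medium: CSMM-D glucose medium; doses: one concentration, 10 µM final, 0.25% DMSO; incubation: 48 h compound exposure at 30 °C; detection: optical density at 615 nm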

[3] = doxorubicin toxicity protection in MRP-1 cells – H69AR cells, CellTiter-Glo, duplicate, MRP-1 activator project, pilot screen (AID 807;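 active = viability increase at or above a cutoff of the median across tested compounds plus 3 SD, cut at about 8.5% in these data, passing the limit was not always enough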;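 also: compound pretreatment 18-22 h then 72 h combined with doxorubicin; 0% = doxorubicin alone and 100% = vehicle without doxorubicin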); details: H69AR viability with doxorubicin, CellTiter-Glo luminescence; at 10 µM; hits give high values
[4] = viability of HCT116 without oncogenic beta-catenin – human colon tumor cells, pilot screen (AID 823;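 active = cell viability at or below a set limit in both duplicate runs, the limit being the all-compound median minus 4 SD, cut at about 23% in these data, passing the limit was not always enough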;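 also: 0% = wells killed by 20 µM Hyamine and 100% = untreated DMSO cell wells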); details: HCT116 beta-catenin knockout viability, CellTiter-Glo, 60 h; at 10 µM; hits give low values
[5] = viability of PTEN-null HCT116 cells – cell-based, HCT116 clonal line, CellTiter-Glo, pilot screen (AID 824;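 active = viability at or below 27.92% in each of two runs, the all-compound median minus 4 SD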;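 also: 0% = 20 µM Hyamine control and 100% = vehicle cell control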); details: HCT116 PTEN-deleted viability, 60 h, at 10 µM, hits give low values
[6] = RAM pathway blockade in budding yeast – dse1pr::URA3 reporter, 5-FOA selection, pilot screen (AID 869;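 active = inhibition over a set limit, the all-compound mean plus 3 SD, in both replicate runs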;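 also: 0% = DMSO wells with no growth and 100% = 10 µM 1-NA-PP1 with full growth; RAM network block rescues cells from 5-FOA so hits raise OD615 growth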); details: S. cerevisiae dse1pr::URA3 5-FOA growth, OD615, 2 d; at 10 µM; hits give high values; strain carries analog-sensitive mutant Cbk1 kinase
[7] = RAM signaling pathway blockade in yeast – S. cerevisiae, Pdr1DBD-CYC8 efflux-inhibited sensitized strain, primary screen (AID 1298);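 also: 0% = DMSO untreated cells without growth and 100% = 10 µM 1-NA-PP1 full growth; higher means more yeast growth rescued from 5-FOA killing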; details: S. cerevisiae cbk1-as DSE1-URA3 strain, 5-FOA growth OD615, 2 d; at 50 µM; hits give high values

CCCCN=C(C)C1=C(O)CSC1=O
inactive: growth inhibition [1] -1.78% | growth inhibition [2] 4.99% | viability increase [3] -1.7% | viability [4] 104% | viability [5] 99.7% | inhibition [6] 2% | RAM network inhibition [7] 3.8%

COc1ccc(S(=O)(=O)N(CCc2ccccc2)CC(=O)O)cc1OC
inactive: growth inhibition [1] -1.68% | growth inhibition [2] 10.5% | viability increase [3] 0.57% | viability [4] 97.6% | viability [5] 102% | inhibition [6] 1.35% | RAM network inhibition [7] 1.09%

CC(=O)N1CCc2cc(C(=O)CN3CCCCC3)ccc21
inactive: growth inhibition [1] -6.58% | growth inhibition [2] -8.28% | viability increase [3] -2.19% | viability [4] 99% | viability [5] 94.7% | inhibition [6] 0.435% | RAM network inhibition [7] 1.91%

O=C(NCc1ccco1)C1CCCN(S(=O)(=O)c2cccc3cccnc23)C1 (stereo not given)
inactive: growth inhibition [1] -10.6% | growth inhibition [2] -8.38% | viability increase [3] -4.15% | viability [4] 96.4% | viability [5] 94.4% | inhibition [6] 0.595% | RAM network inhibition [7] 0.89%

COc1cc(C(=O)NCC(c2cccnc2)N2CCN(c3ccccc3)CC2)cc(OC)c1OC (stereo not given)
inactive: growth inhibition [1] -6.31% | growth inhibition [2] -10.5% | viability increase [3] -4.26% | viability [4] 98.4% | viability [5] 92.5% | inhibition [6] 2.09% | RAM network inhibition [7] 2.64%

COc1cc(C(c2sc3nc(C)nn3c2O)N2CC(C)OC(C)C2)cc(OC)c1OC (stereo not given)
inactive: growth inhibition [1] -0.68% | growth inhibition [2] -4.15% | viability increase [3] -2.37% | viability [4] 93.6% | viability [5] 90.1% | inhibition [6] 0.73% | RAM network inhibition [7] 2.94%

O=C(Cn1ncc2c(=O)oc3ccccc3c21)N(Cc1ccco1)C1CCCCC1
inactive: growth inhibition [1] -4.29% | growth inhibition [2] -1.01% | viability increase [3] -4.59% | viability [4] 92.5% | viability [5] 94.6% | inhibition [6] 2.71% | RAM network inhibition [7] 5.12%

CC(=O)C1C(c2ccc(OC(F)F)cc2)NC(=O)NC1(O)C(F)(F)F (stereo not given)
inactive: growth inhibition [1] 3.71% | growth inhibition [2] -6.05% | viability increase [3] 0.74% | viability [4] 107% | viability [5] 97.4% | inhibition [6] 0.31% | RAM network inhibition [7] 5.93%

COC1=C(OC)c2ccccc2C(C(=O)O)N/C1=C(/C)Nc1ccncc1 (stereo not given)
inactive: growth inhibition [1] -5.63% | growth inhibition [2] -2.54% | viability increase [3] -0.91% | viability [4] 94.7% | viability [5] 91.5% | inhibition [6] 1.11% | RAM network inhibition [7] -1.82%

CCOC(=O)C(CCOc1cccc(CC)c1)C(=O)OCC
inactive: growth inhibition [1] 4.28% | growth inhibition [2] -17.2% | viability increase [3] -2.61% | viability [4] 89.5% | viability [5] 87% | inhibition [6] -0.12% | RAM network inhibition [7] 2.13%

Cc1ccccc1Cn1c(CN2CCN(c3ccc(F)cc3)CC2)nc2c1c(=O)n(C)c(=O)n2C
inactive: growth inhibition [1] -12.2% | growth inhibition [2] -17.1% | viability increase [3] -3.7% | viability [4] 94.4% | viability [5] 92.2% | inhibition [6] 2.51% | RAM network inhibition [7] 7.93%

O=C(CSc1nc2sc3c(c2c(=O)n1-c1ccccc1)CCCC3)NCc1ccco1
inactive: growth inhibition [1] -7.07% | growth inhibition [2] -5.03% | viability increase [3] -7.21% | viability [4] 53.7% | viability [5] 53.8% | inhibition [6] 3.98% | RAM network inhibition [7] 6.12%

CCOC(=O)c1c(N=CN(C)C)c(C#N)n2c1CCC2
inactive: growth inhibition [1] -15.1% | growth inhibition [2] -6.7% | viability increase [3] -1.41% | viability [4] 101% | viability [5] 93.2% | inhibition [6] 1.11% | RAM network inhibition [7] 5.49%

C=CCn1c(SCCCC)nc(O)cc1=O
inactive: growth inhibition [1] 1.55% | growth inhibition [2] 8.79% | viability increase [3] -0.11% | viability [4] 105% | viability [5] 102% | inhibition [6] 0.02% | RAM network inhibition [7] -0.21%

CCC1(C(=O)O)NC(c2cc(OC)ccc2O)C2C(=O)N(Cc3ccccc3)C(=O)C21 (stereo not given)
inactive: growth inhibition [1] 2.51% | growth inhibition [2] -7.93% | viability increase [3] -0.32% | viability [4] 102% | viability [5] 99.8% | inhibition [6] 0.37% | RAM network inhibition [7] 1.51%

— PubChem BioAssay
